The source of these data is publication PMC3101112 (Cancer Management and Research, 2011).

Data set [1] is described as follows: QTc assessment in patients with relapsed AML. The format is in vivo, human. The conditions noted are these: after the single-dose administration, 48-hour follow-up. The method, boiled down:
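QTc was corrected by both Bazett and Fridericia formulas and compared with baseline across the 48 h after a single 50 mg oral dose. QTc was set against test-compound plasma concentration. Grade 3 was defined as >500 msec or a rise of >60 msec from baseline, confirmed by 12-lead ECG.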

A further data set deals with RET (Homo sapiens, UniProt P07949). In words: Biochemical inhibition profile, RET. The following applies: read-out: Biochemical Inhibition Profile IC50, RET.
The target of another data set is EPHA4 (Homo sapiens, UniProt P54764). The experiment in a line: Biochemical inhibition profile, EPHA4. The conditions noted are these: read-out: Biochemical Inhibition Profile IC50, EPHA4.
The next data set deals with EPHA2 (Homo sapiens, UniProt P29317). The experiment in a line: Biochemical inhibition profile, EPHA2. The conditions noted are these: read-out: Biochemical Inhibition Profile IC50, EPHA2.
Another data set has as its system AML blasts. In words: Antileukemia response assessment in patients. The format is in vivo, human. An outline of the steps:
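Response was judged by WHO criteria on bone marrow aspirates taken at baseline and after four weeks of daily oral dosing (two weeks after amendment). Peripheral blast counts were taken daily during the multidose visit. A sustained fall in peripheral blast counts lasting longer than four weeks also counted as a pharmacodynamic response.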

The target in another data set is EPHB1 (Homo sapiens, UniProt P54762). The experiment in a line: Biochemical inhibition profile, EPHB1. The following applies: read-out: Biochemical Inhibition Profile IC50, EPHB1.
A further data set deals with pERK T202Y204 in HUVEC. The experiment in a line: Cell-based target inhibition assay, HUVEC, VEGF, pERK. Also noted: species or system human. The following applies: read-out: Cell-Based Target Inhibition Assays IC50, pERK T202Y204, activator VEGF.
In another data set the target is cKIT (Homo sapiens, UniProt P10721). In words: Biochemical inhibition profile, cKIT. The conditions noted are these: read-out: Biochemical Inhibition Profile IC50, cKIT.
Another data set deals with p70S6K (Homo sapiens, UniProt P23443). In words: Biochemical inhibition profile, p70S6K. The conditions noted are these: at 20 μM.
For data set [2], the system named is CYP3A4, CYP2D6, and CYP2C9. In words: Drug-drug interaction cocktail. The format is in vivo, human. The conditions noted are these: AML patients, cocktail before and after multiple doses of 50 mg/day. The method, boiled down: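 The probe cocktail was midazolam 0.2 mg (CYP3A4), dextromethorphan 30 mg (CYP2D6) and tolbutamide 500 mg (CYP2C9), given after a two-hour fast. It was dosed ~7 days before the single test-compound dose and again after two or four weeks of daily 50 mg oral test compound. Probe plasma concentration–time profiles were compared before and after treatment.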

For the next data set, the target named is TIE2 (Homo sapiens, UniProt Q02763). In words: Cell-based target inhibition assay, CHO - Clone113, pTIE2. The following applies: read-out: Cell-Based Target Inhibition Assays IC50, pTIE2 pY99, stable over-expression of TIE2.
The target in another data set is VEGF-R1 (Homo sapiens, UniProt P17948). The experiment in a line: Biochemical inhibition profile, VEGF-R1. The following applies: read-out: Biochemical Inhibition Profile IC50, VEGF-R1.
The subject of a further data set is MV4-11. In words: cells. The format is cell-based. The following applies: read-out: Cell-Based Antiproliferation Assay IC50; MV4-11; constitutively active (FLT3 ITD Mutation D835).
A further data set addresses PDGF-Rb (Homo sapiens, UniProt P09619). In words: Biochemical inhibition profile, PDGF-Rb. The following applies: read-out: Biochemical Inhibition Profile IC50, PDGF-Rb.
A further data set concerns RAF. The experiment in a line: Biochemical inhibition profile, RAF. Also noted: species or system Human. The conditions noted are these: read-out: Biochemical Inhibition Profile IC50, RAF.
Another data set has as its target EPHA3 (Homo sapiens, UniProt P29320). The experiment in a line: Biochemical inhibition profile, EPHA3. The following applies: read-out: Biochemical Inhibition Profile IC50, EPHA3.
The next data set has as its target EPHA7 (Homo sapiens, UniProt Q15375). The experiment in a line: Biochemical inhibition profile, EPHA7. The conditions noted are these: read-out: Biochemical Inhibition Profile IC50, EPHA7.
In data set [3] the test system is pERK T202Y204 in HUVEC (with BSA). In words: Cell-based target inhibition assay, HUVEC, VEGF, pERK with BSA. Also noted: species or system human. The conditions noted are these: read-out: Cell-Based Target Inhibition Assays IC50, pERK T202Y204 (with BSA), activator VEGF, with BSA.
The next data set deals with EPHA5 (Homo sapiens, UniProt P54756). In words: Biochemical inhibition profile, EPHA5. The following applies: read-out: Biochemical Inhibition Profile IC50, EPHA5.
The test system of data set [4] is MV4-11 cells containing the FLT3-ITD mutation. The conditions noted are these: animals; cited from earlier work.
For another data set, the target named is VEGF-R3 (Homo sapiens, UniProt P35916). The experiment in a line: Biochemical inhibition profile, VEGF-R3. The conditions noted are these: read-out: Biochemical Inhibition Profile IC50, VEGF-R3.
VEGF-R3, sequence (P35916 25-1363): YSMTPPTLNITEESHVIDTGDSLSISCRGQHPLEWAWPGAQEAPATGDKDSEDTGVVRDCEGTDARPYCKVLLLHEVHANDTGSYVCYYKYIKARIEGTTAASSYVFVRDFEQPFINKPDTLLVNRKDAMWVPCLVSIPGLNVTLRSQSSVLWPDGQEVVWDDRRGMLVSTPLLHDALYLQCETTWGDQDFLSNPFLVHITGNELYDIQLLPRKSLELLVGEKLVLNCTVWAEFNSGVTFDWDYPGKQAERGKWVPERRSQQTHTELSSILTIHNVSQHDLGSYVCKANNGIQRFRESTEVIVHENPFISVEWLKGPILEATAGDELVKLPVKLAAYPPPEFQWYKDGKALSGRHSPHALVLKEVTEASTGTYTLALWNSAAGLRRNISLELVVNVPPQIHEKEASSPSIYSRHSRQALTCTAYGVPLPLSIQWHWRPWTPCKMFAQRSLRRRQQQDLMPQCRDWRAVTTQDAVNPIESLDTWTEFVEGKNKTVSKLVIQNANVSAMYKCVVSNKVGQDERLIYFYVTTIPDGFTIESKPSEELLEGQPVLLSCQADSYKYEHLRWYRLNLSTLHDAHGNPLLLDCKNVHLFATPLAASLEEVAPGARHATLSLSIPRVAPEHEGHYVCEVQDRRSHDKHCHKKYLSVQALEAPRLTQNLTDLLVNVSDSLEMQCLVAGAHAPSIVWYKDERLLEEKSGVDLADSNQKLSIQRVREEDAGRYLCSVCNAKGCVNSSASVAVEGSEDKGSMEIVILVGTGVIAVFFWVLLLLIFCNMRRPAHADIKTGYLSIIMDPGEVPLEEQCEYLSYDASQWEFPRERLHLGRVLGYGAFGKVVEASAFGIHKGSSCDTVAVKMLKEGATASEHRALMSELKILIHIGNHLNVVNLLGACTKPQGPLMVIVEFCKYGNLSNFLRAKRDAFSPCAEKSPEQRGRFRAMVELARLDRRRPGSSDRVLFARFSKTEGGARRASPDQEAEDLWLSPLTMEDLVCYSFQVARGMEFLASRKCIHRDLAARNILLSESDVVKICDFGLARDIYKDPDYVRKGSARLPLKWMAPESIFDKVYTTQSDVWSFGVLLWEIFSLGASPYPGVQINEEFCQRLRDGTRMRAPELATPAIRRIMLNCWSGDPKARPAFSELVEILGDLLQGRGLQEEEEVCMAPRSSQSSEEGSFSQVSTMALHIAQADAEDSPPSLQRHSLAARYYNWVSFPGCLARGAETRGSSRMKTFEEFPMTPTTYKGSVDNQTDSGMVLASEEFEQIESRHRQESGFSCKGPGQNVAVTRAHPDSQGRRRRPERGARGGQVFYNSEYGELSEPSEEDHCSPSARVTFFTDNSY

cKIT, sequence (P10721 26-976): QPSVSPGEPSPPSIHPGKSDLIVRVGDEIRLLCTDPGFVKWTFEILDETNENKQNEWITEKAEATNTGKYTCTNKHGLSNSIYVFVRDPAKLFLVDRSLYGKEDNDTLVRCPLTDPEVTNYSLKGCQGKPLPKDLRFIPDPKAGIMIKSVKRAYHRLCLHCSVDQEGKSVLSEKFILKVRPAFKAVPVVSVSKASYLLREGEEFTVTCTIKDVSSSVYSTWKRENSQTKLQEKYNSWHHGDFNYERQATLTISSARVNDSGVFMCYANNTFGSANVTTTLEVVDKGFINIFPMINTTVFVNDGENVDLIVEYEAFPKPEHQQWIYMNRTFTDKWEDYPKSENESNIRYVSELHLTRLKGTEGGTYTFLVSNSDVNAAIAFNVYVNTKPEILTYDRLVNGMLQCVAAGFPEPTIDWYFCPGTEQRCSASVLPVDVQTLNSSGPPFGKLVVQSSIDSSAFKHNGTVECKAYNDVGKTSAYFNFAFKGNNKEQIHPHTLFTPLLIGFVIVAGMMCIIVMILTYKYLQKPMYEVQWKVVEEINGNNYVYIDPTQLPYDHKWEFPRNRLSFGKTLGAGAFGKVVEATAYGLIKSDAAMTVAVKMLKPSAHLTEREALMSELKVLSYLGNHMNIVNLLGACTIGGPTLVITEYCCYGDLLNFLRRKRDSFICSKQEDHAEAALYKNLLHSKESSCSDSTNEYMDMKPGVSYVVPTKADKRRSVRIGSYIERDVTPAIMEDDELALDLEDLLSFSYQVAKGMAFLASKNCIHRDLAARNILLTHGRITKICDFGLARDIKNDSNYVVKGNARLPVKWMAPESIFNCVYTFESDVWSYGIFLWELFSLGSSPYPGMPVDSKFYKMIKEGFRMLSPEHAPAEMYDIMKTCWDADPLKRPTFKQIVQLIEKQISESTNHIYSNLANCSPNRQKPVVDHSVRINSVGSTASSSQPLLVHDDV
EPHA4, sequence (P54764 20-986): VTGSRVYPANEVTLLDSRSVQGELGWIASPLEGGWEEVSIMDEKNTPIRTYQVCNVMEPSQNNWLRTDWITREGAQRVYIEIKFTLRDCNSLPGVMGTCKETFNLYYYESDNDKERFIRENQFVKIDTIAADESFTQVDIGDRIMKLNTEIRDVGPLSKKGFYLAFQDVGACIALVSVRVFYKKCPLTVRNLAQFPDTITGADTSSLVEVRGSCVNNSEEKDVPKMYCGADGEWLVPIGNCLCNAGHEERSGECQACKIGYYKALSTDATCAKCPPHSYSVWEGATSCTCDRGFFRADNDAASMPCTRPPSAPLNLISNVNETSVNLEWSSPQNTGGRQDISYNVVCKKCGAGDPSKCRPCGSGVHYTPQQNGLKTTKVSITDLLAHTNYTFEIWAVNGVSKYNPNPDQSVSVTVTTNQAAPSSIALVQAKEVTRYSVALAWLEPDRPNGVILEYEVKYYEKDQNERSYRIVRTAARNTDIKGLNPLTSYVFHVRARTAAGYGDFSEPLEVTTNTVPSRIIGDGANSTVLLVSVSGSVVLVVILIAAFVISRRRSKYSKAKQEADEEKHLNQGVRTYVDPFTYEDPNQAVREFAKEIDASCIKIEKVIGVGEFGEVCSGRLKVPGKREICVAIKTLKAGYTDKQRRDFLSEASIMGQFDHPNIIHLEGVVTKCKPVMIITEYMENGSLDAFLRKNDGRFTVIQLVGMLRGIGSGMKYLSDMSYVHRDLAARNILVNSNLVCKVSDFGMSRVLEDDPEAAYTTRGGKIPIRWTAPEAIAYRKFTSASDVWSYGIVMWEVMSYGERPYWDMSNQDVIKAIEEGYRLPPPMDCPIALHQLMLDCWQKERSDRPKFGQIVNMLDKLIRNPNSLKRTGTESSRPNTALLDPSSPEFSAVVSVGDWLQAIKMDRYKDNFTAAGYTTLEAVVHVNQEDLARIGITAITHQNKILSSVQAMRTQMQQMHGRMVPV
EPHA7, sequence (Q15375 28-998): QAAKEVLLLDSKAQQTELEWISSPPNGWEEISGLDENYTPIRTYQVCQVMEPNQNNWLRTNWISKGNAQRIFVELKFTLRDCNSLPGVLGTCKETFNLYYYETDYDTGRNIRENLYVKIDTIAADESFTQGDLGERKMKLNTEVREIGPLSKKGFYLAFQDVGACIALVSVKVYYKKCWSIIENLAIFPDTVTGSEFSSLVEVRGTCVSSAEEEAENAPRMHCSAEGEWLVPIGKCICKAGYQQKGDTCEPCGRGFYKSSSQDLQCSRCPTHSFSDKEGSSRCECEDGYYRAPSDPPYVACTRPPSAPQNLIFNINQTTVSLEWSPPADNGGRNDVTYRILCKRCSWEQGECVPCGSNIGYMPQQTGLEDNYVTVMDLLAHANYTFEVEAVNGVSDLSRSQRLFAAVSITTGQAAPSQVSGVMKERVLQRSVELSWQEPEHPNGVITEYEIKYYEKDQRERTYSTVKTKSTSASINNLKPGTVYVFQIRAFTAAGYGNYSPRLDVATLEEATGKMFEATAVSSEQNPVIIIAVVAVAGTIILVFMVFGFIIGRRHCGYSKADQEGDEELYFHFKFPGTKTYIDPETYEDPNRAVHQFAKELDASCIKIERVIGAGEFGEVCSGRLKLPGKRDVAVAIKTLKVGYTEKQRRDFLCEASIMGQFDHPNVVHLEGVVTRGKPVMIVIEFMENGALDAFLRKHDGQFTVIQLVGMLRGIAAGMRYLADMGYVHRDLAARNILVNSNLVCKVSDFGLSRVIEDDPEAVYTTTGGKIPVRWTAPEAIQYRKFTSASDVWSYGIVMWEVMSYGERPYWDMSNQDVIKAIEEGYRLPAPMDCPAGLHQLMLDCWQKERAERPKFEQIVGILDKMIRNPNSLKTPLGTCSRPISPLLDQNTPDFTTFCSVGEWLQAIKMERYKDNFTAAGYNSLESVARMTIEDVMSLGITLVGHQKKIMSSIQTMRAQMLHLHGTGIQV
p70S6K, sequence (P23443 whole entry): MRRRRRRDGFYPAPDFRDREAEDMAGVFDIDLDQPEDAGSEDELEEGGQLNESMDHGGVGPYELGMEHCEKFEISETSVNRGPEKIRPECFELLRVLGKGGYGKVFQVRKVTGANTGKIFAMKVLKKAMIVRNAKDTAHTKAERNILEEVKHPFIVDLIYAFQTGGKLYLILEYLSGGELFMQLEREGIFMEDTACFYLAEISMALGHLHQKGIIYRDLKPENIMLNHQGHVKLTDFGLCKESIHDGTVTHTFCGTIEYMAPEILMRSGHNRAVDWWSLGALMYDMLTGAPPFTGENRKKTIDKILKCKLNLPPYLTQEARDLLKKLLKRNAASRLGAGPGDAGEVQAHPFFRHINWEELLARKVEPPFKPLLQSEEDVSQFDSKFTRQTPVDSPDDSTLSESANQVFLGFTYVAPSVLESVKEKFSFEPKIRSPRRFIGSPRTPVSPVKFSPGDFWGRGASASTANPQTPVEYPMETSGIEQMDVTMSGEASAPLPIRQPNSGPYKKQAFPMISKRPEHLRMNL

In the case of `Cc1cc(-c2ccn3c(-c4ccc(CC(=O)Nc5cccc(C(F)(F)F)c5)c(F)c4)cnc3c2)ccn1` [LY2457546], the “QTc prolongation after Bazet and Fridericia corrections” value in data set [1] is reported as “not present”. Further, the IC50 at RET came out at 4.19 nM; at EPHA4 it was 157 nM; on EPHA2, 37.4 nM; at EPHB1 it was 21.4 nM; in the data set on pERK T202Y204 in HUVEC it was 2.05 nM; at cKIT it was 73.8 nM. The IC50 on TIE2 was 166 nM; at VEGF-R1, 30.6 nM; in the data set on MV4-11, 0.339 nM; at PDGF-Rb, 25.7 nM; in the data set on RAF, 264 nM; on EPHA3, 99.8 nM. Besides, the IC50 was found to be 221 nM on EPHA7, 41.4 nM in data set [3], 10.7 nM at EPHA5 and 34.1 nM on VEGF-R3. Further, the Antileukemia response entry in the data set on AML blasts (five treated patients, 50 mg/day) is listed as “No medically relevant responses”. In addition, in the data set on AML blasts (one of the five patients (B), through day 10), the “Leukocyte and blast cell counts” value is listed as “significant but transient decrease”. Further, the “p70S6K percent inhibition at 20 μM” value at p70S6K is given as 75.9%. Moreover, the “Drug-drug interactions with midazolam, tolbutamide, and dextromethorphan” value in data set [2] is given as “No consistent drug–drug interactions”. Also, the “Potency relative to sunitinib in controlling leukemia growth” value in [4] was 10 fold.
